# T cell modulator: T cell immune modulation candidate; 2C CD8+ T cell-vesicle binding, flow cytometry; active compounds read low; response (vesicle binding), % at 7 µM; 330,000 tested, 0.068% active; AID 2052;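 active = response, share of CD8 T cells binding vesicles, and their 90th percentile fluorescence all below set limits, cut at about 80% in these data, passing the limit was not always enough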;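 also: values below 100% mean blocked vesicle binding to the CD8+ T cells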
#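 Also added: QL9-peptide-loaded Drosophila micro-vesicles bearing Ld, ICAM-1 and B7-1; Test system: purified 2C TCR transgenic mouse naive CD8+ T cells; Measured by: cytometric PE anti-B7-1 and Alexa647 anti-CD8 signals after 1% paraformaldehyde fixation; Timing: binding step 1.5 h, 37 °C, antibody labelling 20 min, ice.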
# V-ATPase pH: regulators of yeast V-ATPase proton transport; S. cerevisiae, pHLuorin cytosolic pH fluorescence; response, % at 10 µM; 350,000 tested, 0.37% active; AID 504577; in the data active = response mostly above about 7.3%, no sharp cut-off; inactive = mostly below about 5.4%; also: actives read high
# Granule exo inh: lytic granule exocytosis inhibition; TALL-104 LAMP-1 surface exposure, flow cytometry; cells stimulated with thapsigargin and PMA; inhibition, % at 10 µM; 360,000 tested, 0.66% active; AID 651702;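 active = inhibition above about 55%, limit read from the data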
# B2AR ag: human beta-2 adrenergic receptor agonism by FAP; P07550; Am2.2-beta2AR cells, FAP receptor internalization, flow cytometry; response, % (no concentration beside the values); 340,000 tested, 0.43% active; AID 504454;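 active = response above a set limit, near 3 SD of response in nonfluorescent compounds, cut at about 42% in these data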
# Target sequence (P07550 whole entry, looked up): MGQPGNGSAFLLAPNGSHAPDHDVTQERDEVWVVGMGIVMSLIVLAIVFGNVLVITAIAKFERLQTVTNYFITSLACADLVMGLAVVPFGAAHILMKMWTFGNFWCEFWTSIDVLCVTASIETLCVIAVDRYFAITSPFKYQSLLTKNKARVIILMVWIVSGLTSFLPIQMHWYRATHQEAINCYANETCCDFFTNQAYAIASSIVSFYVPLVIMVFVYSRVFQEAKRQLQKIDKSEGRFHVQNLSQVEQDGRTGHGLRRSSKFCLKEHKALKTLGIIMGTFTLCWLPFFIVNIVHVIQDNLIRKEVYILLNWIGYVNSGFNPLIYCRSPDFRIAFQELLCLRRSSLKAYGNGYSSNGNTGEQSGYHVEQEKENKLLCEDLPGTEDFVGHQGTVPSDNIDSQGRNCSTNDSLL
# rCAG binder: molecules binding r(CAG) RNA repeats; r(CAG) RNA repeat, TO-PRO-1 dye displacement fluorescence; inhibition, % at 3 µM; 370,000 tested, 1.3% active; AID 651821;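 active = inhibition above the plate cutoff, the mean of all test compounds on that plate plus 3 SD, cut at about 35% in these data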;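 also: 0% = DMSO alone and 100% = 100 µM mitoxantrone as full dye displacement; higher means more dye released from RNA so lower well fluorescence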
# MPTP block: permeability transition pore inhibition; 360,000 tested, 1.4% active; inhibition, % at 10 µM; isolated mouse mitochondria, Ca2+ swelling absorbance, 30 min;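 active = inhibition of 50% or more, scaled per plate between neutral and stimulator controls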;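 also: 0% = DMSO wells given calcium and 100% = 1 mM EGTA wells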
# MPTP counter: Rhodamine 123 counter-screen of mitochondrial pore hits; shares compounds with MPTP block; isolated mitochondria, membrane potential, Rhodamine 123 fluorescence; inhibition, % at 10 µM; 5,000 tested, 78% active; in the data active = inhibition above about 22%;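 also: 0% = DMSO vehicle and 100% = positive control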
# MPTP swell DR: MPTP inhibition, dose response swelling confirmation; isolated mitochondria swelling, absorbance; 780 tested, 58% active; shares compounds with MPTP block; IC50, µM; AID 651561; in the data active = IC50 below about 20 µM
# MPTP cs DR: MPTP inhibitor counter-screen activity, dose response. IC50, µM. isolated mitochondria counterscreen, fluorescence read-out. shares compounds with MPTP block. 780 tested, 49% active. AID 651564; in the data active = IC50 below about 80 µM
# Active calls of the source: *; i = inactive; / = no result given. An excerpt weighted towards active compounds, which were near 3.8% of everything screened.
SMILES,T cell modulator,V-ATPase pH,Granule exo inh,B2AR ag,rCAG binder,MPTP block,MPTP counter,others
Cc1ccc2[nH]c(O)c(N=NC(=O)c3ccc(NS(=O)(=O)c4cccs4)cc3)c2c1,218.9,-4.7,-2.4,-1.7,10.6,0.9,/,
O=C(N/N=C\c1c(O)ccc2ccccc12)c1ccc(S(=O)(=O)N2CCCCC2)cc1,102.9,-1.4,-0.2,-158.4,-3.7,95.1*,70.2*,
Cc1cccc(Nc2nnc(SCc3cn4ccsc4n3)s2)c1,622.4,-0.2,-1.1,-10.7,-1.2,76.0*,-1.1,MPTP swell DR=>100;MPTP cs DR=>80
S=C(Nc1ccc(Oc2ccccc2)cc1)NC1CCCC1,230.8,0.1,4.3,-12.1,-0.6,86.6*,83.9*,
CC1(C(=O)NC2CCCC2)CCC(=O)N1Cc1ccccc1 (configuration not stated),188.5,-0.6,6.2,5.8,-3.2,3.4,/,
COC(=O)Cc1nnn2c1[C@@H](C)[C@@H](c1ccccc1Br)O[C@@H](C)C2,/,/,/,/,2.9,/,/,
Cc1ccc(S(=O)(=O)c2nc(Nc3ccccc3)sc2Cl)cc1,/,-1.6,1.3,-6.8,9.2,84.9*,84.9*,
COc1ccc(-n2c(COc3ccccc3)nnc2SCC(=O)Nc2ccc(OCc3ccccc3)cc2)cc1,/,/,/,/,10.3,/,/,
O=C(O)c1ccc(NC(=S)NCc2ccccc2)cc1,239.5,8.0,-6.9,-2.6,-0.2,-0.9,/,
Cc1cc(C)c(O)c(-c2cc(C(=O)Nc3ccc(S(=O)(=O)N4CCOCC4)cc3)[nH]n2)c1,485.3,1.6,29.5,36.0,27.2,92.8*,64.3*,
O=C(/C=C/c1cn(CC(O)CN2CCCCC2)c2ccccc12)c1cccs1 (configuration not stated),193.0,2.4,20.4,-139.3,3.7,23.1,/,
O=C(NC1CCCCN(Cc2cccc(C(F)(F)F)c2)C1=O)c1ccc(-c2ccccc2)cc1 (configuration not stated),/,/,/,/,4.0,/,/,
CCN(CC)c1ccc2cc(S(=O)(=O)c3ccc(Cl)cc3)c(=O)oc2c1,280.7,1.0,-2.2,-4.8,1.3,1.2,/,
COc1cc(CNCCNC(=O)c2nonc2N)ccc1OCc1ccc(Cl)cc1,343.3,-0.3,26.3,11.3,-3.3,83.3*,28.2*,
CCCCCCn1c(-c2ccc(Cl)cc2Cl)csc1=Nc1ccccc1,/,/,/,/,3.0,/,/,
COC(=O)c1ccc(Cl)c(NC(=O)NC23CC4CC(CC(C4)C2)C3)c1,380.4,2.0,-1.6,2.3,6.1,94.2*,82.5*,
COC(=O)C1=NN(C(=O)c2cccc(Br)c2)C(O)(c2ccc(Cl)cc2)C1 (configuration not stated),486.5,-3.4,4.2,-52.0,22.4,66.6*,73.2*,
CC(C)c1[nH]nc2c1C(c1ccc3c(c1)OCO3)NC2=O (configuration not stated),/,/,/,/,3.9,/,/,
N#C/C(=C(/O)c1ccc(Cl)c([N+](=O)[O-])c1)c1nc2ccccc2[nH]1,271.3,-2.7,0.1,3.6,2.5,78.3*,80.6*,
Cc1ccccc1CSCCNC(=S)Nc1ccccc1,244.1,-6.8,5.8,14.6,-2.3,56.9*,78.4*,
CC(=O)c1c(C)[nH]c(C(=O)OCC(=O)Nc2cccc(S(=O)(=O)N3CCCC3)c2)c1C,134.4,-2.0,0.7,8.9,11.6,61.9*,61.1*,
Cc1ccc(SCCNC(=S)Nc2ccc(C)c(C)c2)cc1,194.1,5.7,-2.2,2.8,-3.8,72.1*,91.4*,
COc1ccc(CN2CN3Cc4cc(F)ccc4C3CS2(=O)=O)cc1 (configuration not stated),/,/,/,/,1.5,/,/,
COC(=O)c1cccc(NC(=O)NC(=O)c2ccc(Cl)cc2)c1,299.6,-1.1,-8.6,-0.8,-1.7,1.2,/,
COc1ccc(CNS(=O)(=O)c2ccc3c(c2)CC(C)N3C(=O)C2CC2)cc1 (configuration not stated),179.6,-3.5,6.6,-6.4,-3.5,99.1*,87.6*,
SMILES,T cell modulator,V-ATPase pH,Granule exo inh,B2AR ag,rCAG binder,MPTP block,MPTP counter,others
CC(C)C(=O)NC(=S)Nc1ccc(S(=O)(=O)Nc2nccs2)cc1,170.5,-4.3,-1.2,0.7,9.9,-0.7,/,
O=CN1CCN(C(=O)C2CCN(c3ncnc4c3sc3cccc(F)c34)CC2)CC1,/,/,/,/,6.1,/,/,
CC(C)CNc1cccc2c1S(=O)(=O)N(Cc1cn(Cc3cccc(F)c3)nn1)Cc1ccccc1O2,/,/,/,/,7.1,/,/,
O=C(NC(NNc1ccc([N+](=O)[O-])cc1)(C(F)(F)F)C(F)(F)F)c1ccc(F)cc1,690.0,-1.0,-4.3,9.7,-0.3,100.3*,88.2*,
CN1[C@@H](Cc2ccccc2)COc2cc(N3CCCC3)ccc2S1(=O)=O,/,/,/,/,3.4,/,/,
O=C(Nc1ccc2c(c1)OCO2)c1ccc(Br)o1,475.7,-2.7,-1.5,-1.5,1.3,0.9,/,
O=C(Nc1ccc(Cl)cc1)Nc1nnc(SCc2ccccc2)s1,256.2,3.2,32.9,5.1,5.4,86.5*,89.3*,
Cc1ccccc1CN1CCCCC(NC(=O)C2CCCC2)C1=O (configuration not stated),/,/,/,/,-0.1,/,/,
Cc1cc(N2CCCC2=O)cc(C)c1S(=O)(=O)NCCOc1ccc(C(C)(C)C)cc1,263.9,-5.7,-2.5,-7.4,9.7,104.6*,98.6*,
OCCNCc1ccc(OCc2ccc(Cl)cc2Cl)cc1,178.1,-2.0,1.2,21.3,11.2,93.8*,-5.9,MPTP swell DR=4.17*;MPTP cs DR=>80
CC(c1ccccc1)n1cc(C(=O)NCCCN2CCCC2)nn1 (configuration not stated),/,/,/,/,1.6,/,/,
O=C(Nc1cccc(Br)c1)c1ccc(CSc2ccccc2)cc1,208.2,1.4,-6.4,4.7,0.2,66.6*,77.2*,
CCOC(=O)C1(Cc2cccc(OC)c2)CCN(C/C=C/c2ccc(OC)cc2)CC1,144.2,-1.8,22.6,-10.6,-8.3,79.6*,78.5*,
O=C(CCCN1CCN(c2ccccc2)CC1)c1ccc(F)cc1,/,1.3,-0.1,/,-0.9,-1.2,/,
CCn1cc(C(=O)O)c(=O)c2cc(F)c(N3CCN(C(=S)Nc4ccccc4OC)CC3)cc21,87.7,-2.1,0.9,4.9,4.6,5.9,/,
O=C(O)c1cccc(Nc2nc(-c3ccc([N+](=O)[O-])cc3)nc3ccccc23)c1,215.1,-1.2,20.3,9.9,1.9,1.1,/,
COC(=O)[C@]12C[C@H](CC(=O)N3CCCCC3)C(=O)N(CCC3=CCCCC3)C1=C[C@H](C1CCCC1)O[C@@H]2C,/,/,/,/,7.0,/,/,
Cc1cccc(C)c1N1CCN(C(c2cc3ccccc3o2)c2nnnn2C(C)(C)C)CC1 (configuration not stated),/,/,-2.0,/,/,86.8*,56.8*,

# Screens: PubChem BioAssay, several laboratories
